# Measured values published in ChEMBL document CHEMBL5108087, “Synthesis and biological evaluation of paeoveitol D derivatives as new melatonin receptor agonists with antidepressant activities” (RSC Med Chem, 2022).
# pEC50: −log10 of the molar value. Active and inactive are the calls of the source. No cut-off for these calls is given here.
# Experiments:
# HEK293T = assay: (§1) Agonist activity at human MT1 N162A mutant receptor transfected in HEK293T cells co-transfected with tet-inducible luciferase reporter plasmid, pCDNA3.1(+)-CMV-betaArrestin2-tev plasmid and TANGO plasmid assessed as shift in concentration response curve incubated for 24 hrs by TANGO-GPCR assay based luminescence plate reader analysis relative to agomelatine; type: cell-based; conditions: filed as agonist
# Outline: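 293T cells transiently transfected with tet-inducible luciferase reporter, pCDNA3.1(+)-CMV-bArrestin2-tev and TANGO receptor plasmids (wild-type or point mutant). Next day plated at 20 000 cells/well on poly-L-lysine; drug added day 3. Day 4, Bright-Glo added, 20 min, then luminescence read. Concentration–response curves fitted; data mean ± SD.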
# Mus musculus [1] = assay: Antidepressant activity in Kunming mouse assessed as decrease in immobility time at 40 mg/kg, po and measured after 14 days by forced swim test relative to control; type: functional; set-up: scale not given: the % may be the effect or the level left; conditions: time 14 day
# Outline: (§2)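 Male Kunming mice, 15–18 g, given the test compound orally for 14 days. Forced swim then done in a cylinder 25 cm high and 15 cm in diameter, water 10 cm deep at 25 ± 1 °C. Swim lasted 6 min and immobility over the final 4 min was video-scored against the vehicle group.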
# Mus musculus [2] = assay: Antidepressant activity in kunming mouse assessed as increase in 5-HT level in hypothalamus at 160 mg/kg, po measured after 14 days by HPLC-ECD analysis; type: functional, organism-based; conditions: time 14.0 day
# Outline: (§3)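 Male Kunming mice dosed orally with vehicle or 160 mg kg−1 for 14 days, then killed by cervical dislocation. Brain regions dissected on ice, homogenized in 0.2 M perchloric acid with 0.1 mM EDTA and spun at 4 °C for 20 min. Supernatant analysed by HPLC-ECD at +0.50 V, mobile phase pH 3.0. Amounts given in ng g−1 as mean ± SEM, n = 12.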
# Mus musculus [3] = assay: Antidepressant activity in kunming mouse assessed as decrease in 5-HIAA level in hippocampus at 160 mg/kg, po measured after 14 days by HPLC-ECD analysis; type: functional, organism-based; conditions: time 14.0 day; outline: as §3
# Mus musculus [4] = assay: Antidepressant activity in kunming mouse assessed as decrease in 5-HIAA level in hypothalamus at 160 mg/kg, po measured after 14 days by HPLC-ECD analysis; type: functional, organism-based; conditions: time 14.0 day; outline: as §3
# [5] = Subacute toxicity in Kunming mouse assessed as animal death at 240 mg/kg, po administered for 14 days; type: organism-based; conditions: in vivo, 336 h, time 14 day
# Outline: (§4)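 Subacute oral study following OECD 425. Animals randomised into two groups of six. Vehicle control received 0.5% CMC-Na orally for 14 consecutive days; the treated group received 240 mg kg−1 body weight orally for 14 consecutive days.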
# [6] = AUC (0 to infinity) in Kunming mouse at 80 mg/kg, po administered as single dose and measured upto 24 hrs; type: ADME, organism-based; set-up: time < 24 hrs, dose 80 mg/kg, route po; conditions: in vivo
# Mus musculus [7] = assay: Antidepressant activity in kunming mouse assessed as increase in 5-HT level in frontal cortex at 160 mg/kg, po measured after 14 days by HPLC-ECD analysis; type: functional, organism-based; conditions: time 14.0 day; outline: as §3
# Mus musculus [8] = assay: Antidepressant activity in kunming mouse assessed as increase in dopamine level in hypothalamus at 160 mg/kg, po measured after 14 days by HPLC-ECD analysis; type: functional, organism-based; conditions: time 14.0 day; outline: as §3
# [9] = biological target: T1, Melatonin receptor type 1A (Homo sapiens, UniProt P48039); assay: Agonist activity at human MT1 receptor expressed in HEK293 cells by Fluo-8 based calcium assay; type: functional, cell-based
# Mus musculus [10] = assay: Antidepressant activity in Kunming mouse assessed as decrease in immobility time at 80 mg/kg, po and measured after 14 days by forced swim test relative to control; type: functional; set-up: scale not given: the % may be the effect or the level left; conditions: time 14 day; outline: as §2
# [11] = biological target: T2, Melatonin receptor type 1B (Homo sapiens, UniProt P49286); assay: as §1, with “MT2” for “MT1 N162A mutant”, “relative luminescence unit” for “shift in concentration response curve”, “analysis” for “analysis relative to agomelatine”; type: functional, cell-based
# T2 sequence (P49286 whole entry): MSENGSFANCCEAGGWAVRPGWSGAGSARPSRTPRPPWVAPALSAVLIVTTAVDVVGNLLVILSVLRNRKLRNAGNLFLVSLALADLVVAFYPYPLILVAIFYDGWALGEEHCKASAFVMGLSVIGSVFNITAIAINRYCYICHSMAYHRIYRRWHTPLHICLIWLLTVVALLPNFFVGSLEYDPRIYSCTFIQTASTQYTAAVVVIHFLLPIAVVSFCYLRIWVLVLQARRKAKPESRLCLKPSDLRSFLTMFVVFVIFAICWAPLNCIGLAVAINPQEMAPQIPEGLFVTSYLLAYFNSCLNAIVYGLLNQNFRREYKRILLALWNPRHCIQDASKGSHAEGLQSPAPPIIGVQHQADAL
# [12] = biological target: T1, Melatonin receptor type 1A; assay: as §1, with “MT1” for “MT1 N162A mutant”, “tango arrestin recruitment by measuring maximum activity” for “shift in concentration response curve”; type: functional, cell-based; conditions: filed as agonist
# Outline: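 Tango arrestin recruitment: 293T cells transiently transfected with a tet-inducible luciferase reporter, CMV-βArrestin2-TEV and TANGO receptor plasmids. On day 2, replated at 20 000 cells per well on poly-L-lysine. Drug added on day 3. On day 4, luciferase reagent added for 20 min and luminescence counted. Curves fitted; data given as mean ± SD.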
# [13] = Subacute toxicity in Kunming mouse assessed as effect on kidney structure at 240 mg/kg, po administered for 14 days; type: organism-based; conditions: in vivo, 336 h, time 14 day; outline: as §4
# [14] = Half-life in Kunming mouse at 80 mg/kg, po administered as single dose and measured upto 24 hrs; type: ADME, organism-based; conditions: in vivo
# Mus musculus [15] = assay: Antidepressant activity in kunming mouse assessed as increase in dopamine level in thalamus at 160 mg/kg, po measured after 14 days by HPLC-ECD analysis; type: functional, organism-based; conditions: time 14.0 day; outline: as §3
# [16] = Tmax in Kunming mouse at 80 mg/kg, po administered as single dose and measured upto 24 hrs; type: ADME, organism-based; conditions: in vivo
# [17] = Subacute toxicity in Kunming mouse assessed as effect on liver structure at 240 mg/kg, po administered for 14 days; type: organism-based; conditions: in vivo, 336 h, time 14 day; outline: as §4
# Mus musculus [18] = assay: Antidepressant activity in kunming mouse assessed as increase in 5-HT level in thalamus at 160 mg/kg, po measured after 14 days by HPLC-ECD analysis; type: functional, organism-based; conditions: time 14.0 day; outline: as §3
# Mus musculus [19] = assay: Antidepressant activity in Kunming mouse assessed as decrease in immobility time at 160 mg/kg, po administered two times at 1 hrs and 24 hrs and measured at last 4 mins of 6 mins test by forced swim test relative to fluoxetine; type: functional; set-up: scale not given: the % may be the effect or the level left; conditions: time 1444 min, 24.07 h
# Outline: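 Male Kunming mice, 15–18 g, housed six per cage at 22 ± 1 °C on a 12 h light/dark cycle. Oral dosing 24 h and 1 h before the test. Each mouse placed in a cylinder (25 cm high, 15 cm diameter) holding 10 cm of water at 25 ± 1 °C and made to swim 6 min; immobility over the last 4 min scored by video tracking.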
# Mus musculus [20] = assay: Antidepressant activity in kunming mouse assessed as increase in dopamine level in hippocampus at 160 mg/kg, po measured after 14 days by HPLC-ECD analysis; type: functional, organism-based; conditions: time 14.0 day; outline: as §3
# Mus musculus [21] = assay: Antidepressant activity in kunming mouse assessed as decrease in DOPAC level in frontal cortex at 160 mg/kg, po measured after 14 days by HPLC-ECD analysis; type: functional, organism-based; conditions: time 14.0 day; outline: as §3
# Mus musculus [22] = assay: Antidepressant activity in kunming mouse assessed as decrease in DOPAC level in hypothalamus at 160 mg/kg, po measured after 14 days by HPLC-ECD analysis; type: functional, organism-based; conditions: time 14.0 day; outline: as §3
# T1 sequence (P48039 whole entry): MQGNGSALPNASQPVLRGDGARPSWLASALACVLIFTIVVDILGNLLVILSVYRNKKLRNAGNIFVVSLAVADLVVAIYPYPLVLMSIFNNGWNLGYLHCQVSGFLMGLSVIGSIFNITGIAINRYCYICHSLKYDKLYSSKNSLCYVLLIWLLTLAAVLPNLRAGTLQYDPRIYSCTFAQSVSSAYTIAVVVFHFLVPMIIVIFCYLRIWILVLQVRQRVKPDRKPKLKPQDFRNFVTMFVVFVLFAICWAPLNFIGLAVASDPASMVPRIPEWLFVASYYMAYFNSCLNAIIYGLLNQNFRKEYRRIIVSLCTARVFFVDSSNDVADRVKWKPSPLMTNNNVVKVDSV
compound,measurement,setting,value
COc1cc2c(CN3CCN(C)CC3)coc2cc1C,Activity,HEK293T,Active
same,Activity,Mus musculus [1],26%
same,Activity,Mus musculus [2],Active
same,Activity,Mus musculus [3],Active
same,Activity,Mus musculus [4],Active
same,Activity,[5],Non-Toxic
same,AUC,[6],5620 ng·h/mL
same,Activity,Mus musculus [7],Active
same,Activity,Mus musculus [8],Active
same,pEC50,[9],3.48
same,Activity,Mus musculus [10],26%
same,pEC50,[11],3.52
same,Emax,[12],57%
same,Activity,[13],Non-Toxic
same,half-life,[14],5.47 h
same,Activity,Mus musculus [15],Active
same,Tmax,[16],4.98 min
same,Activity,[17],Non-Toxic
same,Activity,Mus musculus [18],Active
same,Activity,Mus musculus [19],29%
same,Activity,Mus musculus [20],Active
same,Activity,Mus musculus [21],Active
same,Activity,Mus musculus [22],Active
